# PubChem BioAssay AID504509 (Southern Research Specialized Biocontainment Screening …, 2011)
# The source made the active and inactive calls.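 How the source made its calls: active means cell viability under 70% at any tested concentration, a measure not printed in our tables; inactive means the rest.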
# Test system: HEp-2 viability, luminescence, cytotoxicity counter-screen
# Experiment: host cell viability for RSV antiviral hits – HEp-2 cells, synthesized compounds, set 6, cytotoxicity control for RSV inhibitor project, dose response (AID 504509)
# Procedure, shortened: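 Material: HEp-2 cells without virus | Amount: 10,595 HEp-2 cells per well | Measured by: ATP luminescence (CellTiter-Glo) | Times: Compound exposure of 6 days at 37 °C | Read-out basis: CC50 from % viability versus untreated-cell median | Replicates: Triplicate | Buffer or medium: DMEM/F12 | Compound: Eight 1:2 dilutions, 0.39–50 µM, 0.5% DMSO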
row,SMILES,CC50
1,COc1cccc(CNC(=O)C2CCN(S(=O)(=O)c3cccc4nonc34)CC2)c1,> 50 µM (inactive)
2,Cc1ccc(Cl)cc1NC(=O)[C@@H]1CCCN1S(=O)(=O)c1cccc2cccnc12,9.59 µM
3,COc1ccccc1CNC(=O)C1CCN(S(=O)(=O)c2cccc3nonc23)CC1,> 50 µM (inactive)
4,O=C(O)C1CC=CCC1C(=O)Nc1ccc(S(=O)(=O)N2CCCc3ccccc32)cc1 (configuration not stated),33 µM
5,COc1ccccc1CNC(=O)[C@@H]1CCCN1S(=O)(=O)c1cccc2cccnc12,> 50 µM (inactive)
6,Cc1ccc(Cl)c(NC(=O)[C@@H]2CCCN2S(=O)(=O)c2cccc3cccnc23)c1,9.83 µM
7,COc1ccccc1CNC(=O)C1CCN(S(=O)(=O)c2cccc3cccnc23)CC1,> 50 µM (inactive)
8,Cc1ccc(C)c(NC(=O)[C@@H]2CCCN2S(=O)(=O)c2cccc3cccnc23)c1,50.4 µM
9,COc1ccccc1CNC(=O)C1CCN(Cc2cccc3nonc23)CC1,> 50 µM (inactive)
10,Cc1cccc(C)c1NC(=O)[C@@H]1CCCN1S(=O)(=O)c1cccc2cccnc12,> 50 µM (inactive)
11,Cc1ccc(C(C)(C)C)cc1NC(=O)[C@@H]1CCCN1S(=O)(=O)c1cccc2cccnc12,7.18 µM
12,COc1ccccc1CNC(=O)C1CCN(S(=O)(=O)c2ccccc2)CC1,> 50 µM (inactive)
13,COc1ccccc1NCC(=O)Nc1cc(S(=O)(=O)N2CCOCC2)ccc1N1CCOCC1,> 50 µM (inactive)
14,Cc1ccc(C(F)(F)F)cc1NC(=O)[C@@H]1CCCN1S(=O)(=O)c1cccc2cccnc12,6.92 µM
15,COCCNC(=O)c1ccc(Cn2c(=O)c3ccccc3n(Cc3ccc(C)cc3)c2=O)cc1,> 50 µM (inactive)
16,COCCCNC(=O)c1ccc(Cn2c(=O)c3ccccc3n(Cc3ccccc3)c2=O)cc1,> 50 µM (inactive)
17,Cc1ccc(C(C)C)cc1NC(=O)[C@@H]1CCCN1S(=O)(=O)c1cccc2cccnc12,8.26 µM
